According to ChEMBL document CHEMBL1130160 (J Med Chem, 1997):

Tested on: Rattus norvegicus
Experiment: Minimum effective dose at which significant increase in uterine weight/body weight in rat was determined (in vivo)
Type: functional
Conditions: read-out: MED
Outline: (§1)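 In 75-day OVX Sprague–Dawley rats dosed orally for 4 days, beginning 2 weeks post-ovariectomy with 5–6 rats per group, whole uteri were weighed the morning after fasting. MED is the lowest dose giving a significant (p≤0.05) rise in uterine weight/body weight, expressed as % increase over OVX controls ±SE.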

| Structure (SMILES) | minimal effective dose [mg/kg] |
| --- | --- |
| Cl.O=C(c1ccc(OCCN2CCCCC2)cc1)c1c(-c2ccc(F)cc2)sc2cc(O)ccc12 | 1 |
| O=C(c1ccc(OCCN2CCCCC2)cc1)c1c(-c2ccc(O)cc2)sc2cc(O)c(F)cc12 | > 10 |
| Cc1cc2c(C(=O)c3ccc(OCCN4CCCCC4)cc3)c(-c3ccc(O)cc3)sc2cc1O | > 10 |
| Cc1cc(-c2sc3cc(O)ccc3c2C(=O)c2ccc(OCCN3CCCCC3)cc2)ccc1O | > 10 |
| O=C(c1ccc(OCCN2CCCCC2)cc1)c1c(-c2cccc(F)c2)sc2cc(O)ccc12 | 0.1 |
| O=C(c1ccc(OCCN2CCCCC2)cc1)c1c(-c2ccc(O)cc2)sc2cccc(O)c12 | > 10 |
| Cc1ccc(-c2sc3cc(O)ccc3c2C(=O)c2ccc(OCCN3CCCCC3)cc2)cc1.Cl | 1 |
| Cl.O=C(c1ccc(OCCN2CCCCC2)cc1)c1c(-c2ccccc2)sc2cc(O)ccc12 | 0.1 |
| O=C(c1ccc(OCCN2CCCCC2)cc1)c1c(-c2ccc(O)c(Cl)c2)sc2cc(O)ccc12 | 10 |
| O=C(c1ccc(OCCN2CCCCC2)cc1)c1c(-c2ccc(O)cc2)sc2ccc(O)cc12 | > 10 |
| NC(=O)c1ccc(-c2sc3cc(O)ccc3c2C(=O)c2ccc(OCCN3CCCCC3)cc2)cc1 | > 10 |
| CC/C(=C(\c1ccccc1)c1ccc(OCCN(C)C)cc1)c1ccccc1 [TAMOXIFEN] | 0.1 |
| Cc1cc(O)ccc1-c1sc2cc(O)ccc2c1C(=O)c1ccc(OCCN2CCCCC2)cc1 | 0.1 |
| O=C(c1ccc(OCCN2CCCCC2)cc1)c1c(-c2ccccc2O)sc2cc(O)ccc12 | > 10 |
| C#Cc1ccc(-c2sc3cc(O)ccc3c2C(=O)c2ccc(OCCN3CCCCC3)cc2)cc1 | > 10 |
| COc1cc(O)ccc1-c1sc2cc(O)ccc2c1C(=O)c1ccc(OCCN2CCCCC2)cc1 | 0.1 |

Tested on: Rattus norvegicus
Experiment: Minimum effective dose at which significant increase in uterine eosinophil peroxidase (EPO) activity in rat was determined (in vivo)
Type: functional
Conditions: read-out: MED

| Structure (SMILES) | minimal effective dose [mg/kg] |
| --- | --- |
| Cl.O=C(c1ccc(OCCN2CCCCC2)cc1)c1c(-c2ccc(F)cc2)sc2cc(O)ccc12 | > 10 |
| O=C(c1ccc(OCCN2CCCCC2)cc1)c1c(-c2ccc(O)cc2)sc2cc(O)c(F)cc12 | > 10 |
| Cc1cc2c(C(=O)c3ccc(OCCN4CCCCC4)cc3)c(-c3ccc(O)cc3)sc2cc1O | > 10 |
| Cc1cc(-c2sc3cc(O)ccc3c2C(=O)c2ccc(OCCN3CCCCC3)cc2)ccc1O | > 10 |
| O=C(c1ccc(OCCN2CCCCC2)cc1)c1c(-c2cccc(F)c2)sc2cc(O)ccc12 | > 10 |
| O=C(c1ccc(OCCN2CCCCC2)cc1)c1c(-c2ccc(O)cc2)sc2cccc(O)c12 | > 10 |
| Cc1ccc(-c2sc3cc(O)ccc3c2C(=O)c2ccc(OCCN3CCCCC3)cc2)cc1.Cl | > 10 |
| Cl.O=C(c1ccc(OCCN2CCCCC2)cc1)c1c(-c2ccccc2)sc2cc(O)ccc12 | > 10 |
| O=C(c1ccc(OCCN2CCCCC2)cc1)c1c(-c2ccc(O)c(Cl)c2)sc2cc(O)ccc12 | > 10 |
| O=C(c1ccc(OCCN2CCCCC2)cc1)c1c(-c2ccc(O)cc2)sc2ccc(O)cc12 | > 10 |
| NC(=O)c1ccc(-c2sc3cc(O)ccc3c2C(=O)c2ccc(OCCN3CCCCC3)cc2)cc1 | > 10 |
| CC/C(=C(\c1ccccc1)c1ccc(OCCN(C)C)cc1)c1ccccc1 [TAMOXIFEN] | 0.1 |
| Cc1cc(O)ccc1-c1sc2cc(O)ccc2c1C(=O)c1ccc(OCCN2CCCCC2)cc1 | > 10 |
| O=C(c1ccc(OCCN2CCCCC2)cc1)c1c(-c2ccccc2O)sc2cc(O)ccc12 | > 10 |
| C#Cc1ccc(-c2sc3cc(O)ccc3c2C(=O)c2ccc(OCCN3CCCCC3)cc2)cc1 | > 10 |
| COc1cc(O)ccc1-c1sc2cc(O)ccc2c1C(=O)c1ccc(OCCN2CCCCC2)cc1 | 1 |

Tested on: Rattus norvegicus
Experiment: Minimum effective dose at which significant increase in uterine weight/body weight in rat was determined (in vivo); expressed as % increase relative to ovariectomized (OVX) controls
Type: functional
Conditions: not given
Outline: as §1

| Structure (SMILES) | Increase [%] |
| --- | --- |
| Cl.O=C(c1ccc(OCCN2CCCCC2)cc1)c1c(-c2ccc(F)cc2)sc2cc(O)ccc12 | 50.2 |
| Cc1ccc(-c2sc3cc(O)ccc3c2C(=O)c2ccc(OCCN3CCCCC3)cc2)cc1.Cl | 34.6 |
| Cl.O=C(c1ccc(OCCN2CCCCC2)cc1)c1c(-c2ccccc2)sc2cc(O)ccc12 | 38.7 |
| O=C(c1ccc(OCCN2CCCCC2)cc1)c1c(-c2ccc(O)c(Cl)c2)sc2cc(O)ccc12 | 30.3 |
| CC/C(=C(\c1ccccc1)c1ccc(OCCN(C)C)cc1)c1ccccc1 [TAMOXIFEN] | 62.4 |

Tested on: Rattus norvegicus
Experiment: Percent decrease in serum cholesterol relative to OVX control at 10 mg/kg in rat was determined (in vivo)
Type: functional
Conditions: not given
Outline: (§2)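 OVX Sprague–Dawley rats (75 days old), 5–6 per group, dosed once daily by oral gavage for 4 consecutive days, starting 14 days after ovariectomy. Vehicle was 20% β-hydroxycyclodextrin at 1 mL/kg, or 1.5% carboxymethylcellulose in some cases. Rats were fasted after the last dose and bled by cardiac puncture next morning.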

| Structure (SMILES) | Decrease [%] |
| --- | --- |
| Cl.O=C(c1ccc(OCCN2CCCCC2)cc1)c1c(-c2ccc(F)cc2)sc2cc(O)ccc12 | 71.9 |
| O=C(c1ccc(OCCN2CCCCC2)cc1)c1c(-c2ccc(O)cc2)sc2cc(O)c(F)cc12 | 31.6 |
| Cc1cc2c(C(=O)c3ccc(OCCN4CCCCC4)cc3)c(-c3ccc(O)cc3)sc2cc1O | 43.7 |
| O=C(c1ccc(OCCN2CCCCC2)cc1)c1c(-c2ccc(O)cc2)sc2cccc(O)c12 | 31.8 |
| Cc1ccc(-c2sc3cc(O)ccc3c2C(=O)c2ccc(OCCN3CCCCC3)cc2)cc1.Cl | 69.1 |
| Cl.O=C(c1ccc(OCCN2CCCCC2)cc1)c1c(-c2ccccc2)sc2cc(O)ccc12 | 66 |
| O=C(c1ccc(OCCN2CCCCC2)cc1)c1c(-c2ccc(O)cc2)sc2ccc(O)cc12 | 22.6 |
| NC(=O)c1ccc(-c2sc3cc(O)ccc3c2C(=O)c2ccc(OCCN3CCCCC3)cc2)cc1 | 10 |
| CC/C(=C(\c1ccccc1)c1ccc(OCCN(C)C)cc1)c1ccccc1 [TAMOXIFEN] | 67 |
| C#Cc1ccc(-c2sc3cc(O)ccc3c2C(=O)c2ccc(OCCN3CCCCC3)cc2)cc1 | 35.8 |

Biological target: Estrogen receptor (Homo sapiens, UniProt Q92731+P03372)
Conditions: mcf7

| Structure (SMILES) | IC50 [nM] |
| --- | --- |
| Cl.O=C(c1ccc(OCCN2CCCCC2)cc1)c1c(-c2ccc(F)cc2)sc2cc(O)ccc12 | 2.3 |
| O=C(c1ccc(OCCN2CCCCC2)cc1)c1c(-c2ccc(O)cc2)sc2cc(O)c(F)cc12 | 3 |
| Cc1cc(-c2sc3cc(O)ccc3c2C(=O)c2ccc(OCCN3CCCCC3)cc2)ccc1O | 1 |
| O=C(c1ccc(OCCN2CCCCC2)cc1)c1c(-c2cccc(F)c2)sc2cc(O)ccc12 | 2.5 |
| O=C(c1ccc(OCCN2CCCCC2)cc1)c1c(-c2ccc(O)cc2)sc2cccc(O)c12 | 190 |
| Cc1ccc(-c2sc3cc(O)ccc3c2C(=O)c2ccc(OCCN3CCCCC3)cc2)cc1.Cl | 50 |
| Cl.O=C(c1ccc(OCCN2CCCCC2)cc1)c1c(-c2ccccc2)sc2cc(O)ccc12 | 2.5 |
| O=C(c1ccc(OCCN2CCCCC2)cc1)c1c(-c2ccc(O)c(Cl)c2)sc2cc(O)ccc12 | 2.3 |
| O=C(c1ccc(OCCN2CCCCC2)cc1)c1c(-c2ccc(O)cc2)sc2ccc(O)cc12 | 100 |
| Cc1cc(O)ccc1-c1sc2cc(O)ccc2c1C(=O)c1ccc(OCCN2CCCCC2)cc1 | 2 |
| O=C(c1ccc(OCCN2CCCCC2)cc1)c1c(-c2ccccc2O)sc2cc(O)ccc12 | 10 |
| COc1cc(O)ccc1-c1sc2cc(O)ccc2c1C(=O)c1ccc(OCCN2CCCCC2)cc1 | 2 |

Tested on: Rattus norvegicus
Experiment: Dose required to reduce serum cholesterol by 50% relative to OVX controls was determined (in vivo)
Type: functional
Conditions: not given
Outline: as §2

| Structure (SMILES) | ED50 [mg/kg] |
| --- | --- |
| Cl.O=C(c1ccc(OCCN2CCCCC2)cc1)c1c(-c2ccc(F)cc2)sc2cc(O)ccc12 | 1.4 |
| O=C(c1ccc(OCCN2CCCCC2)cc1)c1c(-c2ccc(O)cc2)sc2cc(O)c(F)cc12 | > 10 |
| Cc1cc2c(C(=O)c3ccc(OCCN4CCCCC4)cc3)c(-c3ccc(O)cc3)sc2cc1O | 5.4 |
| Cc1cc(-c2sc3cc(O)ccc3c2C(=O)c2ccc(OCCN3CCCCC3)cc2)ccc1O | 1 |
| O=C(c1ccc(OCCN2CCCCC2)cc1)c1c(-c2cccc(F)c2)sc2cc(O)ccc12 | 1 |
| O=C(c1ccc(OCCN2CCCCC2)cc1)c1c(-c2ccc(O)cc2)sc2cccc(O)c12 | > 10 |
| Cc1ccc(-c2sc3cc(O)ccc3c2C(=O)c2ccc(OCCN3CCCCC3)cc2)cc1.Cl | 2.9 |
| Cl.O=C(c1ccc(OCCN2CCCCC2)cc1)c1c(-c2ccccc2)sc2cc(O)ccc12 | < 0.1 |
| O=C(c1ccc(OCCN2CCCCC2)cc1)c1c(-c2ccc(O)c(Cl)c2)sc2cc(O)ccc12 | 1.2 |
| CC/C(=C(\c1ccccc1)c1ccc(OCCN(C)C)cc1)c1ccccc1 [TAMOXIFEN] | 0.2 |
| Cc1cc(O)ccc1-c1sc2cc(O)ccc2c1C(=O)c1ccc(OCCN2CCCCC2)cc1 | 0.4 |
| O=C(c1ccc(OCCN2CCCCC2)cc1)c1c(-c2ccccc2O)sc2cc(O)ccc12 | > 10 |
| C#Cc1ccc(-c2sc3cc(O)ccc3c2C(=O)c2ccc(OCCN3CCCCC3)cc2)cc1 | > 10 |
| COc1cc(O)ccc1-c1sc2cc(O)ccc2c1C(=O)c1ccc(OCCN2CCCCC2)cc1 | < 0.1 |

Tested on: Rattus norvegicus
Experiment: Percent decrease in serum cholesterol relative to OVX control at 0.1 mg/kg in rat was determined (in vivo)
Type: functional
Conditions: not given
Outline: as §2

| Structure (SMILES) | Decrease [%] |
| --- | --- |
| Cl.O=C(c1ccc(OCCN2CCCCC2)cc1)c1c(-c2ccc(F)cc2)sc2cc(O)ccc12 | 20.6 |
| O=C(c1ccc(OCCN2CCCCC2)cc1)c1c(-c2ccc(O)cc2)sc2cc(O)c(F)cc12 | 4.6 |
| Cc1cc2c(C(=O)c3ccc(OCCN4CCCCC4)cc3)c(-c3ccc(O)cc3)sc2cc1O | -4.3 |
| Cc1cc(-c2sc3cc(O)ccc3c2C(=O)c2ccc(OCCN3CCCCC3)cc2)ccc1O | 28.4 |
| O=C(c1ccc(OCCN2CCCCC2)cc1)c1c(-c2ccc(O)cc2)sc2cccc(O)c12 | 29.6 |
| Cc1ccc(-c2sc3cc(O)ccc3c2C(=O)c2ccc(OCCN3CCCCC3)cc2)cc1.Cl | 12.2 |
| Cl.O=C(c1ccc(OCCN2CCCCC2)cc1)c1c(-c2ccccc2)sc2cc(O)ccc12 | 55.6 |
| O=C(c1ccc(OCCN2CCCCC2)cc1)c1c(-c2ccc(O)cc2)sc2ccc(O)cc12 | 10.4 |
| NC(=O)c1ccc(-c2sc3cc(O)ccc3c2C(=O)c2ccc(OCCN3CCCCC3)cc2)cc1 | -3.2 |
| CC/C(=C(\c1ccccc1)c1ccc(OCCN(C)C)cc1)c1ccccc1 [TAMOXIFEN] | 39.2 |
| O=C(c1ccc(OCCN2CCCCC2)cc1)c1c(-c2ccccc2O)sc2cc(O)ccc12 | 7.8 |
| C#Cc1ccc(-c2sc3cc(O)ccc3c2C(=O)c2ccc(OCCN3CCCCC3)cc2)cc1 | 9.1 |

Tested on: Rattus norvegicus
Experiment: Percent decrease in serum cholesterol relative to OVX control at 1 mg/kg in rat
Type: functional
Conditions: not given
Outline: as §2

| Structure (SMILES) | Decrease [%] |
| --- | --- |
| Cl.O=C(c1ccc(OCCN2CCCCC2)cc1)c1c(-c2ccc(F)cc2)sc2cc(O)ccc12 | 46 |
| O=C(c1ccc(OCCN2CCCCC2)cc1)c1c(-c2ccc(O)cc2)sc2cc(O)c(F)cc12 | 4.1 |
| Cc1cc2c(C(=O)c3ccc(OCCN4CCCCC4)cc3)c(-c3ccc(O)cc3)sc2cc1O | 42.2 |
| Cc1cc(-c2sc3cc(O)ccc3c2C(=O)c2ccc(OCCN3CCCCC3)cc2)ccc1O | 73.9 |
| O=C(c1ccc(OCCN2CCCCC2)cc1)c1c(-c2cccc(F)c2)sc2cc(O)ccc12 | 62 |
| O=C(c1ccc(OCCN2CCCCC2)cc1)c1c(-c2ccc(O)cc2)sc2cccc(O)c12 | 18 |
| Cc1ccc(-c2sc3cc(O)ccc3c2C(=O)c2ccc(OCCN3CCCCC3)cc2)cc1.Cl | 26.5 |
| Cl.O=C(c1ccc(OCCN2CCCCC2)cc1)c1c(-c2ccccc2)sc2cc(O)ccc12 | 53.4 |
| O=C(c1ccc(OCCN2CCCCC2)cc1)c1c(-c2ccc(O)c(Cl)c2)sc2cc(O)ccc12 | 52.7 |
| O=C(c1ccc(OCCN2CCCCC2)cc1)c1c(-c2ccc(O)cc2)sc2ccc(O)cc12 | 3.7 |
| NC(=O)c1ccc(-c2sc3cc(O)ccc3c2C(=O)c2ccc(OCCN3CCCCC3)cc2)cc1 | -21.3 |
| CC/C(=C(\c1ccccc1)c1ccc(OCCN(C)C)cc1)c1ccccc1 [TAMOXIFEN] | 71.1 |
| C#Cc1ccc(-c2sc3cc(O)ccc3c2C(=O)c2ccc(OCCN3CCCCC3)cc2)cc1 | 32.7 |
| COc1cc(O)ccc1-c1sc2cc(O)ccc2c1C(=O)c1ccc(OCCN2CCCCC2)cc1 | 79 |
